In ChEMBL document CHEMBL1152262, “New cyclic somatostatin analogues containing a pyrazinone ring: importance of Tyr for antiproliferative activity” (2008):
Where a SMILES comes first, the peptide text is derived from it. Bridges are numbered along the chain shown (N, C = ends). [ ]: non-standard residue; d: D form.

Tests used:
Format in all cases: functional
A-431 [1] = assay: Antiproliferative activity against human A431 cells at 25 uM by MTT assay
Procedure, shortened: (§1)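 MTT read-out of proliferation in A431 (human epithelial tumour) and SW480 (human colon carcinoma) cells, both described as expressing SSTRs. Each analogue was tested at […]. TT-232 and cycloheximide were run as positive controls.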

SW480 [2] = assay: Antiproliferative activity against human SW480 cells at 25 uM by MTT assay; procedure, shortened: as §1
A-431 [3] = assay: Antiproliferative activity against human A431 cells at 10 uM by MTT assay; procedure, shortened: as §1
SW480 [4] = assay: Antiproliferative activity against human SW480 cells at 50 uM by MTT assay; procedure, shortened: as §1
A-431 [5] = assay: Antiproliferative activity against human A431 cells at 50 uM by MTT assay; procedure, shortened: as §1
SW480 [6] = assay: Antiproliferative activity against human SW480 cells at 10 uM by MTT assay; procedure, shortened: as §1

Structure (SMILES) | Activity (A-431 [1]) | Activity (SW480 [2]) | Activity (A-431 [3]) | Activity (SW480 [4]) | Activity (A-431 [5]) | Activity (SW480 [6])
C[C@@H](O)[C@H](NC(=O)[C@@H]1CSSC[C@H](NC(=O)[C@H](N)Cc2ccccc2)C(=O)N[C@@H](Cc2ccc(O)cc2)C(=O)N[C@H](Cc2c[nH]c3ccccc23)C(=O)N[C@@H](CCCCN)C(=O)N1)C(N)=O [TT-232] (H-[dF]CY[dW]KCT-NH2; disulfide 2-6) | 60% | 47% | 50% | 88% | 80% | 13%
Cc1nc2c(=O)[nH]c1CCCCNC(=O)[C@H](CCCCN)NC(=O)[C@@H](Cc1c[nH]c3ccccc13)NC(=O)[C@H](Cc1ccccc1)NC(=O)CC2 | 0% | 4% | 0% | 4% | 0% | 2%
C[C@@H]1C[C@@H]([C@H](O)CC2CC(=O)NC(=O)C2)C(=O)[C@@H](C)C1 [CYCLOHEXIMIDE] | 70% | 85% | 40% | 92% | 80% | 68%
Cc1cc(O)cc(C)c1C[C@@H]1NC(=O)CCc2nc(C)c([nH]c2=O)CCCCNC(=O)[C@H](CCCCN)NC(=O)[C@@H](Cc2c[nH]c3ccccc23)NC1=O | 0% | 11% | 0% | 7% | 0% | 2%
Cc1nc2c(=O)[nH]c1CCC(=O)N[C@@H](Cc1ccc(O)cc1)C(=O)N[C@H](Cc1c[nH]c3ccccc13)C(=O)N[C@@H](CCCCN)C(=O)NCCCC2 | 36% | 23% | 19% | 7% | 56% | 24%
Cc1nc2c(=O)[nH]c1CCCCNC(=O)[C@H](CCCCN)NC(=O)[C@@H](Cc1c[nH]c3ccccc13)NC(=O)[C@H](Cc1ccc(O)cc1)NC(=O)CC2 | 42% | 31% | 28% | 35% | 58% | 35%
Cc1nc2c(=O)[nH]c1CCC(=O)N[C@@H](Cc1ccccc1)C(=O)N[C@H](Cc1c[nH]c3ccccc13)C(=O)N[C@@H](CCCCN)C(=O)NCCCC2 | 28% | 7% | 31% | 0% | 25% | 0%
Cc1cc(O)cc(C)c1C[C@@H]1NC(=O)CCc2[nH]c(=O)c(nc2C)CCCCNC(=O)[C@H](CCCCN)NC(=O)[C@@H](Cc2c[nH]c3ccccc23)NC1=O | 0% | 16% | 0% | 14% | 0% | 8%
